Source: ChEMBL document CHEMBL1158787, “Antibiotic terpenoid chloro-dihydroquinones from a new marine actinomycete” (J Nat Prod, 2005)
Values after ≈ are worked out from the molar mass of the structure shown.

What was measured:
[1] = Cytotoxicity against human […] cell after 72 hrs by MTS assay; assay type: functional, cell-based
Summary of the method: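 HCT-116 colon carcinoma cells were preincubated overnight at 37 °C in 5% CO2/air. Test materials were serially diluted 1:4, with etoposide as positive control and DMSO as negative control. After 72 h, viability was read as MTS reduction to formazan at 490 nm. IC50 was calculated from the curves.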

Staphylococcus aureus = assay: Antimicrobial activity against methicillin-resistant Staphylococcus aureus; assay type: functional
Summary of the method: (§1)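 Broth microdilution: MRSA or VREF grown overnight at 37 °C in GYT medium (0.1% glucose, 0.25% yeast extract, 0.5% tryptone), adjusted to OD 0.04–0.06, then diluted 1:10. Test materials serially diluted 1:2, incubated 16–18 h at 37 °C. Vancomycin (MRSA) or penicillin G (VREF) as positive controls, DMSO as negative control. MIC read from OD600.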

Enterococcus faecium = assay: Antimicrobial activity against vancomycin resistant Enterococcus faecium; assay type: functional; summary of the method: as §1

| SMILES | IC50 [1] [µg/mL] | MIC (Staphylococcus aureus) [µg/mL] | MIC (Enterococcus faecium) [µg/mL] |
| --- | --- | --- | --- |
| Cc1c(O)cc2c(c1O)C(=O)C1=C[C@@H](Cl)C(C)(C)O[C@@]1(C[C@H]1C(C)(C)[C@@H](Cl)CC[C@]1(C)O)C2=O | 0.97 (≈ 1.9 µM) | 15.6 (≈ 30.5 µM) | 15.6 (≈ 30.5 µM) |
| C=C1CC[C@H](Cl)C(C)(C)[C@@H]1C[C@@]12OC(C)(C)[C@H](Cl)C[C@]1(Cl)C(=O)c1c(cc(O)c(C)c1O)C2=O | 1.84 (≈ 3.47 µM) | 1.9 (≈ 3.59 µM) | 3.9 (≈ 7.36 µM) |
| Cc1c(O)cc2c(c1O)C(=O)[C@H]1C[C@@H](Cl)C(C)(C)O[C@@]1(C[C@H]1C(C)(C)[C@@H](Cl)CC[C@]1(C)O)C2=O | 2.4 (≈ 4.67 µM) | 1.95 (≈ 3.8 µM) | 3.9 (≈ 7.6 µM) |
| C=C1CC[C@H](Cl)C(C)(C)[C@@H]1C[C@@]12OC(C)(C)[C@H](Cl)C=C1C(=O)c1c(cc(O)c(C)c1O)C2=O | – | 1.95 (≈ 3.95 µM) | 1.95 (≈ 3.95 µM) |
